In ChEMBL document CHEMBL4049410, “Novel benzimidazolyl tetrahydroprotoberberines: Design, synthesis, antimicrobial evaluation and multi-targeting exploration” (2017):
≈ marks a conversion by molar mass, not a printed value. Calls of active or inactive are those of the source. The rule behind the calls is not given here.

Columns and labels:
Staphylococcus aureus [1] = test: Antibacterial activity against methicillin-resistant Staphylococcus aureus N315 after 24 hrs by two-fold serial dilution assay; assay type: functional
Bacillus subtilis = test: Antibacterial activity against Bacillus subtilis after 24 hrs by two-fold serial dilution assay; assay type: functional
Summary of the method: (§1)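 Twofold serial broth dilution following NCCLS guidance, with Chloromycin, Norfloxacin and Fluconazole as positive controls. MIC in μM is the lowest concentration giving complete inhibition of visible bacterial or fungal growth.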

Micrococcus luteus = test: Antibacterial activity against Micrococcus luteus ATCC 4698 after 24 hrs by two-fold serial dilution assay; assay type: functional, NCTC 2665; summary of the method: as §1
Staphylococcus aureus [2] = test: Antibacterial activity against Staphylococcus aureus ATCC 25923 after 24 hrs by two-fold serial dilution assay; assay type: functional; summary of the method: as §1
Escherichia coli [3] = test: Antibacterial activity against Escherichia coli JM109 after 24 hrs by two-fold serial dilution assay; assay type: functional; summary of the method: as §1
Escherichia coli [4] = test: Antibacterial activity against Escherichia coli DH52 after 24 hrs by two-fold serial dilution assay; assay type: functional; summary of the method: as §1
Shigella dysenteriae = test: Antibacterial activity against Shigella dysenteriae after 24 hrs by two-fold serial dilution assay; assay type: functional
Pseudomonas aeruginosa = test: Antibacterial activity against Pseudomonas aeruginosa after 24 hrs by two-fold serial dilution assay; assay type: functional; summary of the method: as §1
Salmonella typhi = test: Antibacterial activity against Bacillus typhi after 24 hrs by two-fold serial dilution assay; assay type: functional, Salmonella enterica subsp. enterica serovar Typhi
Proteus vulgaris = test: Antibacterial activity against Bacillus proteus ATCC 13315 after 24 hrs by two-fold serial dilution assay; assay type: functional; summary of the method: as §1
Pichia norvegensis = test: Antifungal activity against Candida mycoderma after 24 hrs by two-fold serial dilution assay; assay type: functional; summary of the method: as §1
Cyberlindnera jadinii = test: Antifungal activity against Candida utilis after 24 hrs by two-fold serial dilution assay; assay type: functional; summary of the method: as §1
Saccharomyces cerevisiae = test: Antifungal activity against Saccharomyces cerevisiae after 24 hrs by two-fold serial dilution assay; assay type: functional; summary of the method: as §1
Aspergillus flavus = test: Antifungal activity against Aspergillus flavus after 24 hrs by two-fold serial dilution assay; assay type: functional; summary of the method: as §1
Candida albicans = test: Antifungal activity against Candida albicans ATCC 76615 after 24 hrs by two-fold serial dilution assay; assay type: functional; summary of the method: as §1
Staphylococcus aureus [5] = test: Antibacterial activity against methicillin-resistant Staphylococcus aureus N315 after 15 serial passages by two-fold serial dilution assay; assay type: functional
Summary of the method: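 Resistance-development test in MRSA. Cultures were propagated with fresh medium and serially diluted test agent, and the MIC was redetermined every 24 h. Parallel cultures were exposed to 2-fold dilutions of Chloromycin and Norfloxacin as positive controls. MIC was the lowest concentration giving complete growth inhibition.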

[6] = Binding affinity to DNA (unknown origin) assessed as hyperchromic effect up to 1.4 x 10^-5mol/L by UV-Visible absorption spectroscopy
Summary of the method: (§2)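 Calf thymus DNA is held at a fixed concentration, quantified by A260 (ε260 = 6600 L mol⁻¹ cm⁻¹, per phosphate) and checked for A260/A280 > 1.8. It is titrated with increasing compound in Tris-HCl pH 7.4 at 290 K. UV-vis spectra are recorded, following absorbance at 260 nm. The binding constant K is derived from a linear fit (R, SD reported).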

[7] = Binding affinity to DNA (unknown origin) by UV-Visible absorption spectroscopy; summary of the method: as §2
Bos taurus [8] = species: Bos taurus; test: Inhibition of neutral red binding to calf thymus DNA up to 1.4 x 10^-5mol/L by UV-Visible absorption spectroscopy
Bos taurus [9] = species: Bos taurus; test: Induction of calf thymus DNA intercalation assessed as protection of compound quenching from iodide ion by fluorescence assay (reference value: 104.52 L/mol)
Escherichia coli [10] = test: Induction of Escherichia coli pBR322 DNA cleavage assessed as conversion of covalently closed circular DNA to open circular form and linear form of DNA by agarose gel electrophoresis method
Summary of the method: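 Supercoiled pBR322 plasmid is incubated with compound at 25, 50 and 75 μM alongside a DNA-only control at 37 °C, pH 7.0. Products are resolved by gel electrophoresis, scoring conversion of Form I to Form II (nicked) and Form III (linear).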

[11] = Staphylococcus aureus, N315, 24 h, read-out: MIC
[12] = Bacillus subtilis, 24 h, read-out: MIC
[13] = Micrococcus luteus, NCTC 2665, 24 h, read-out: MIC
[14] = Staphylococcus aureus, ATCC 25923, 24 h, read-out: MIC
[15] = Escherichia coli, JM109, 24 h, read-out: MIC
[16] = Escherichia coli, DH52, 24 h, read-out: MIC
[17] = Shigella dysenteriae, 24 h, read-out: MIC
[18] = Pseudomonas aeruginosa, 24 h, read-out: MIC
[19] = Salmonella enterica, 24 h, read-out: MIC
[20] = Proteus vulgaris, ATCC 13315, 24 h, read-out: MIC
[21] = Pichia norvegensis, 24 h, read-out: MIC
[22] = Williopsis jadinii, 24 h, read-out: MIC
[23] = Saccharomyces cerevisiae, 24 h, read-out: MIC
[24] = Aspergillus flavus, 24 h, read-out: MIC
[25] = Candida albicans, ATCC 76615, 24 h, read-out: MIC

| SMILES | MIC (Staphylococcus aureus [1]; [11]) [µM] | MIC (Bacillus subtilis; [12]) [µM] | MIC (Micrococcus luteus; [13]) [µM] | MIC (Staphylococcus aureus [2]; [14]) [µM] | MIC (Escherichia coli [3]; [15]) [µM] | MIC (Escherichia coli [4]; [16]) [µM] | MIC (Shigella dysenteriae; [17]) [µM] | MIC (Pseudomonas aeruginosa; [18]) [µM] | MIC (Salmonella typhi; [19]) [µM] | MIC (Proteus vulgaris; [20]) [µM] | MIC (Pichia norvegensis; [21]) [µM] | MIC (Cyberlindnera jadinii; [22]) [µM] | MIC (Saccharomyces cerevisiae; [23]) [µM] | MIC (Aspergillus flavus; [24]) [µM] | MIC (Candida albicans; [25]) [µM] | also measured |
| --- | --- | --- | --- | --- | --- | --- | --- | --- | --- | --- | --- | --- | --- | --- | --- | --- |
| COc1cc(-c2nc3cc(F)ccc3[nH]2)c2c(c1O)CN1CCc3cc4c(cc3C1C2)OCO4 (stereo unspecified) | 17.4 (≈ 7.99 µg/mL) | 4.4 (≈ 2.02 µg/mL) | 46.4 (≈ 21.3 µg/mL) | 58 (≈ 26.6 µg/mL) | 8.7 (≈ 4 µg/mL) | 23.2 (≈ 10.7 µg/mL) | 17.4 (≈ 7.99 µg/mL) | 11.6 (≈ 5.33 µg/mL) | 14.5 (≈ 6.66 µg/mL) | 69.6 (≈ 32 µg/mL) | 8.7 (≈ 4 µg/mL) | 14.5 (≈ 6.66 µg/mL) | 8.7 (≈ 4 µg/mL) | 58 (≈ 26.6 µg/mL) | 58 (≈ 26.6 µg/mL) | Activity (Staphylococcus aureus [5]): Active; Activity [6]: Active; K [7]: 2.87 ×10⁴ L/mol; inhibition (Bos taurus [8]): Active; KSV (Bos taurus [9]): 87.7 L/mol; Activity (Escherichia coli [10]): Dose-dependent effect |
| COc1cc(-c2nc3ccccc3n2Cc2ccc(Cl)cc2Cl)c2c(c1O)CN1CCc3cc4c(cc3C1C2)OCO4 (stereo unspecified) | 53.3 (≈ 32 µg/mL) | 11.1 (≈ 6.67 µg/mL) | 44.4 (≈ 26.7 µg/mL) | 22.2 (≈ 13.3 µg/mL) | 35.5 (≈ 21.3 µg/mL) | 107 (≈ 64 µg/mL) | 71.1 (≈ 42.7 µg/mL) | 88.8 (≈ 53.3 µg/mL) | 22.2 (≈ 13.3 µg/mL) | 17.7 (≈ 10.6 µg/mL) | 13.3 (≈ 7.99 µg/mL) | 22.2 (≈ 13.3 µg/mL) | 26.6 (≈ 16 µg/mL) | 71.1 (≈ 42.7 µg/mL) | 22.2 (≈ 13.3 µg/mL) |  |
| COc1ccc(Cn2c(-c3cc(OC)c(O)c4c3CC3c5cc6c(cc5CCN3C4)OCO6)nc3ccccc32)cc1 (stereo unspecified) | 57 (≈ 32 µg/mL) | 19 (≈ 10.7 µg/mL) | 57 (≈ 32 µg/mL) | 47.5 (≈ 26.7 µg/mL) | 38 (≈ 21.3 µg/mL) | 95 (≈ 53.4 µg/mL) | 57 (≈ 32 µg/mL) | 38 (≈ 21.3 µg/mL) | 47.5 (≈ 26.7 µg/mL) | 47.5 (≈ 26.7 µg/mL) | 57 (≈ 32 µg/mL) | 57 (≈ 32 µg/mL) | 38 (≈ 21.3 µg/mL) | 23.8 (≈ 13.4 µg/mL) | 38 (≈ 21.3 µg/mL) |  |
| COc1cc(C=O)c2c(c1O)CN1CCc3cc4c(cc3C1C2)OCO4 (stereo unspecified) | 302 (≈ 107 µg/mL) | 483 (≈ 171 µg/mL) | 302 (≈ 107 µg/mL) | 724 (≈ 256 µg/mL) | 242 (≈ 85.3 µg/mL) | 242 (≈ 85.3 µg/mL) | 121 (≈ 42.7 µg/mL) | 302 (≈ 107 µg/mL) | 302 (≈ 107 µg/mL) | 483 (≈ 171 µg/mL) | 242 (≈ 85.3 µg/mL) | 302 (≈ 107 µg/mL) | 362 (≈ 128 µg/mL) | 151 (≈ 53.3 µg/mL) | 151 (≈ 53.3 µg/mL) |  |
| COc1cc(-c2nc3cc(Cl)ccc3[nH]2)c2c(c1O)CN1CCc3cc4c(cc3C1C2)OCO4 (stereo unspecified) | 1080 (≈ 512 µg/mL) | 717 (≈ 341 µg/mL) | 896 (≈ 427 µg/mL) | 1080 (≈ 512 µg/mL) | 896 (≈ 427 µg/mL) | 896 (≈ 427 µg/mL) | 1080 (≈ 512 µg/mL) | 359 (≈ 171 µg/mL) | 448 (≈ 213 µg/mL) | 896 (≈ 427 µg/mL) | 896 (≈ 427 µg/mL) | 717 (≈ 341 µg/mL) | 896 (≈ 427 µg/mL) | 1080 (≈ 512 µg/mL) | 896 (≈ 427 µg/mL) |  |
| COc1cc(-c2nc3ccccc3n2Cc2ccc(Cl)cc2)c2c(c1O)CN1CCc3cc4c(cc3C1C2)OCO4 (stereo unspecified) |  |  |  |  |  |  |  |  |  |  |  |  |  |  |  | MIC (Staphylococcus aureus [1]): 18.9 µM (≈ 10.7 µg/mL); MIC (Bacillus subtilis): 11.8 µM (≈ 6.68 µg/mL); MIC (Micrococcus luteus): 28.3 µM (≈ 16 µg/mL); MIC (Staphylococcus aureus [2]): 9.4 µM (≈ 5.32 µg/mL); MIC (Escherichia coli [3]): 37.7 µM (≈ 21.3 µg/mL); MIC (Escherichia coli [4]): 56.5 µM (≈ 32 µg/mL); MIC (Shigella dysenteriae): 18.9 µM (≈ 10.7 µg/mL); MIC (Pseudomonas aeruginosa): 23.6 µM (≈ 13.4 µg/mL); MIC (Salmonella typhi): 9.4 µM (≈ 5.32 µg/mL); MIC (Proteus vulgaris): 11.8 µM (≈ 6.68 µg/mL); MIC (Pichia norvegensis): 14.1 µM (≈ 7.98 µg/mL); MIC (Cyberlindnera jadinii): 11.8 µM (≈ 6.68 µg/mL); MIC (Saccharomyces cerevisiae): 14.1 µM (≈ 7.98 µg/mL); MIC (Aspergillus flavus): 14.1 µM (≈ 7.98 µg/mL); MIC (Candida albicans): 23.6 µM (≈ 13.4 µg/mL) |
| COc1cc(-c2nc3ccccc3n2Cc2ccc(Cl)c(Cl)c2)c2c(c1O)CN1CCc3cc4c(cc3C1C2)OCO4 (stereo unspecified) | 22.2 (≈ 13.3 µg/mL) | 22.2 (≈ 13.3 µg/mL) | 107 (≈ 64 µg/mL) | 35.5 (≈ 21.3 µg/mL) | 44.4 (≈ 26.7 µg/mL) | 44.4 (≈ 26.7 µg/mL) | 44.4 (≈ 26.7 µg/mL) | 35.5 (≈ 21.3 µg/mL) | 53.3 (≈ 32 µg/mL) | 22.2 (≈ 13.3 µg/mL) | 53.3 (≈ 32 µg/mL) | 44.4 (≈ 26.7 µg/mL) | 26.6 (≈ 16 µg/mL) | 88.8 (≈ 53.3 µg/mL) | 44.4 (≈ 26.7 µg/mL) |  |
| COc1ccc2cc3[n+](cc2c1OC)CCc1cc2c(cc1-3)OCO2 [BERBERINE] | 230 | 1150 | 1380 | 1380 | 1380 | 1150 | 1150 | 574 | 459 | 688 | 287 | 574 | 287 | 1150 | 918 |  |
